Results as given in ChEMBL document CHEMBL1139513, “Synthesis and structure-activity relationships of novel selective factor Xa inhibitors with a tetrahydroisoquinoline ring” (J Med Chem, 2005).
pIC50, pKi: −log10 of the molar value.

Legend:
Prothrombin = Prothrombin (Homo sapiens, UniProt P00734); experiment: Inhibitory concentration against human Coagulation factor II (thrombin)
[1] = Number of mice died after 1 day upon i.v. administration at 10 mg/kg into tail vein out of 3 animals tested; type: ADME, organism-based; set-up: dose 10 mg/kg, route intravenous; conditions: mouse, in vivo, iv, 24 h
Outline: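 Male ICR mice given a single 10 mg/kg bolus into the tail vein. Result is expressed as deaths per animals tested.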

Coagulation factor X = Coagulation factor X (Homo sapiens, UniProt P00742); experiment: Inhibitory concentration against human Coagulation factor X
Chain of Coagulation factor X (P00742 41-179 limits assumed): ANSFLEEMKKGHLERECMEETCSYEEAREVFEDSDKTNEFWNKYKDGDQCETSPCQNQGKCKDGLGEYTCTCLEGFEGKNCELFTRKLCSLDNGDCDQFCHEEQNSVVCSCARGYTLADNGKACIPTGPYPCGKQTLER
Chain of Coagulation factor X (P00742 235-488 limits assumed): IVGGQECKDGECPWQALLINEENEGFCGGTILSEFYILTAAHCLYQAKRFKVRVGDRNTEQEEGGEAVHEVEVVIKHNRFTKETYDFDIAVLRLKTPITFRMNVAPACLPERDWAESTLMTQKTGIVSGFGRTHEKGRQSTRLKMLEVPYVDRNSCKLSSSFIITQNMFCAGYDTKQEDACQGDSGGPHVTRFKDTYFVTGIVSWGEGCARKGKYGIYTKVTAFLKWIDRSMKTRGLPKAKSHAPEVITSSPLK

Plasminogen = Plasminogen (Homo sapiens, UniProt P00747); experiment: Inhibitory concentration against human Plasmin
Chain of Plasminogen (P00747 97-580 limits assumed): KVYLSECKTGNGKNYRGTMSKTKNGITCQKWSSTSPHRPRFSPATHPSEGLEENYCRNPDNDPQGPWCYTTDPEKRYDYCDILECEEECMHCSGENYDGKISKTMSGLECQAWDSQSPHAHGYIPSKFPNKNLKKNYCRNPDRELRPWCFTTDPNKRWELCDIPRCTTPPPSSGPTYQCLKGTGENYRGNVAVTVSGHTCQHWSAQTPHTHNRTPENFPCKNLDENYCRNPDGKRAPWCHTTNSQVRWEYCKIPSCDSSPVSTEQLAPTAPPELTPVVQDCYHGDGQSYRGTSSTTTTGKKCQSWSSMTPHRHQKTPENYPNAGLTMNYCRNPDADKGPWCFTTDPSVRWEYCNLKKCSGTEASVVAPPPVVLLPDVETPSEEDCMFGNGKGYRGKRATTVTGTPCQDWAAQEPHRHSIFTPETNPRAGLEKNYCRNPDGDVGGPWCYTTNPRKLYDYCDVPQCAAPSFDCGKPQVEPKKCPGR
Chain of Plasminogen (P00747 581-810 limits assumed): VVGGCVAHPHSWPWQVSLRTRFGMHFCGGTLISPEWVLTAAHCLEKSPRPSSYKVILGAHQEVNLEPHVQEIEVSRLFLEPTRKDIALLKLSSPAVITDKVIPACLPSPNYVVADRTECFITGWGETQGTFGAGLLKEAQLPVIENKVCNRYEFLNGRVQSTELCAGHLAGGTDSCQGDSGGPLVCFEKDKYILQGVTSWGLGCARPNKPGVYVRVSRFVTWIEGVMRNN
Outline: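 Plasmin assay, human enzyme at 0.02 U/mL as added, preincubated 10 min at 37 °C with vehicle or compound at 12.5, 25 and 50 µM final. S-2403 was added at 0.125 and 0.25 mM final and incubated 10 min at 37 °C. Stopped with 60% acetic acid; A405 of p-nitroaniline.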

Trypsin = Trypsin (Homo sapiens, UniProt P07477+P07478+P35030); experiment: Inhibitory concentration against human Trypsin; type: protein assay
Outline: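 Human trypsin (5 U/mL as added) preincubated 10 min at 37 °C with vehicle or compound at 50, 100 and 200 µM final. S-2222 was added at 0.125 and 0.25 mM final and incubated 10 min at 37 °C. Stopped with 60% acetic acid; p-nitroaniline read at 405 nm.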

SMILES	pIC50 (Prothrombin)	pKi (Plasminogen)	Ki (Trypsin) [nM]	Mortality [1]	pIC50 (Coagulation factor X)
Cl.Cl.N=C(N)N1CCc2ccc(OCC3CCN(c4ccncc4C(=O)O)CC3)cc2C1	< 5.00	–	–	0	5.70
Cc1cc(N2CCC(COc3ccc4c(c3)CN(C(=N)N)CC4)(C(=O)O)CC2)ccn1.Cl.Cl	–	–	–	0	6.64
CCOC(=O)C1(COc2ccc3c(c2)CN(C(=N)N)CC3)CCN(c2cc[n+](C)cc2)CC1	–	–	–	–	5.95
CC(=N)N1CC[C@H](Oc2ccc([C@H](Cc3ccc4ccc(C(=N)N)cc4c3)C(=O)O)cc2)C1.Cl [DX-9065A HYDROCHLORIDE HYDRATE]	–	4.64	620	–	–
COC(=O)c1cnccc1N1CCC(COc2ccc3c(c2)CN(C(=N)N)CC3)CC1.Cl.Cl	–	–	–	3	6.57
Cl.Cl.N=C(N)N1CCc2ccc(OCC3(C(=O)O)CCN(c4ccncc4)CC3)cc2C1	–	–	–	0	–
N=C(N)N1CCc2ccc(S(=O)(=O)CC3(C(=O)O)CCN(c4ccncc4)CC3)cc2C1	< 5.00	–	–	–	5.26
Cl.Cl.Cl.N=C(N)N1CCc2ccc(OCC3CCN(Cc4ccncc4)CC3)cc2C1	–	–	–	3	–
N=C(N)N1CCc2ccc(S(=O)(=O)NC3(C(=O)O)CCN(c4ccncc4)CC3)cc2C1	< 5.00	–	–	–	–
CCOC(=O)CCc1cnccc1N1CCC(COc2ccc3c(c2)CN(C(=N)N)CC3)CC1.Cl.Cl	< 5.00	–	–	3	6.72
Cl.Cl.N=C(N)N1CCc2ccc(OCC3CCN(c4ccncc4)CC3)cc2C1	–	–	–	3	7.25
N=C(N)N1CCc2ccc(SCC3(C(=O)O)CCN(c4ccncc4)CC3)cc2C1	–	–	–	–	6.41
CCOC(=O)C1(COc2ccc3c(c2)CN(C(=N)N)CC3)CCN(c2ccncc2)CC1.Cl.Cl	–	–	–	3	7.13
CC(=N)N1CCC(COc2ccc3c(c2)CN(C(=N)N)CC3)CC1.Cl.Cl	–	–	–	3	6.29
Cl.Cl.N=C(N)N1CCc2ccc(OCC3CCN(c4ccncc4CCC(=O)O)CC3)cc2C1	–	–	–	0	6.80
N=C(N)N1CCc2ccc(OCCC3(C(=O)O)CCN(c4ccncc4)CC3)cc2C1	–	–	–	–	6.64
Cl.Cl.N=C(N)N1CCc2ccc(OCC3(C(=O)O)CCN(c4ccncn4)CC3)cc2C1	–	–	–	0	6.92
Cl.Cl.N=C(N)N1CCc2ccc(OCC3CCN(c4ccnc5ccccc45)CC3)cc2C1	–	–	–	3	6.38
N=C(N)c1ccc2ccc(OCC3(C(=O)O)CCN(c4ccncc4)CC3)cc2c1	< 5.00	–	–	–	6.29

More lines, main results first:

pIC50 (Prothrombin)	pKi (Plasminogen)	Ki (Trypsin) [nM]	SMILES	Mortality [1]	pIC50 (Coagulation factor X)
< 5.00	–	–	N=C(N)N1CCc2ccc(OCC3CCN(Cc4ccccn4)CC3)cc2C1	–	5.87
< 5.00	–	–	N=C(N)N1CCc2ccc(OCC3CCN(Cc4ccccc4N)CC3)cc2C1	–	5.49
< 5.00	–	–	CC(=O)N1CCC(COc2ccc3c(c2)CN(C(=N)N)CC3)CC1	–	–
< 5.00	–	–	N=C(N)N1CCc2ccc(OCC3CCN(Cc4cccc(N)c4)CC3)cc2C1	–	5.39
< 5.00	–	–	N=C(N)N1CCc2ccc(OCC3CCNCC3)cc2C1	–	5.48
< 5.00	–	–	N=C(N)N1CCCc2ccc(OCC3(C(=O)O)CCN(c4ccncc4)CC3)cc2C1	–	< 5.00
